Test results: ChEMBL document CHEMBL1146047, “Novel pyrazolopyrimidopyridazinones with potent and selective phosphodiesterase 5 (PDE5) inhibitory activity as potential agents for treatment of erectile dysfunction” (J Med Chem, 2006)

Columns and labels:
[1] = target: T1, cGMP-specific 3',5'-cyclic phosphodiesterase (Homo sapiens, UniProt O76074); test: Inhibition of PDE5 at 2 uM
Outline: (§1)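 PDE5 enzyme preparation was stored frozen at -80 °C with 1 g/L bovine serum albumin until use. […] Activity is reported as percent inhibition at the single test concentration indicated.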

[2] = tested on: Phosphodiesterase 6 (Bos taurus); test: Inhibition of PDE6 at 2 uM
[3] = target: T1, cGMP-specific 3',5'-cyclic phosphodiesterase; test: Inhibition of PDE5
Homo sapiens = species: Homo sapiens; test: Selectivity for PDE5 over PDE6
[4] = target: Phosphodiesterase 6 (Bos taurus); test: Inhibition of PDE6
[5] = target: T1, cGMP-specific 3',5'-cyclic phosphodiesterase; test: Inhibition of PDE5 at 0.2 uM; outline: as §1
[6] = tested on: Phosphodiesterase 6 (Bos taurus); test: Inhibition of PDE6 at 0.2 uM

| Structure (SMILES) | inhibition [1] | inhibition [2] | IC50 [3] | further results |
| --- | --- | --- | --- | --- |
| Cc1nn(Cc2ccccc2)c(=O)c2nc(C)n3nc(-c4ccc(S(C)(=O)=O)cc4)cc3c12 | 3.8% | 2.8% |  |  |
| CCCc1nc2c(=O)n(Cc3ccccc3)nc(C)c2c2cc(-c3ccccc3)nn12 |  |  | 40 nM | Selectivity ratio (Homo sapiens): 15; IC50 [4]: 610 nM |
| CCOCc1nn(Cc2ccccc2)c(=O)c2nc(C)n3nc(-c4ccccc4)cc3c12 |  |  | 71 nM | IC50 [4]: 330 nM |
| COC(=O)CCCCc1nc2c(=O)n(Cc3ccccc3)nc(C)c2c2cc(-c3ccccc3)nn12 |  | 1.1% | 95 nM |  |
| Cc1nn(C(C)C)c(=O)c2nc(C)n3nc(-c4ccccc4)cc3c12 | 44.7% | 1.2% |  |  |
| Cc1nc2c(=O)n(Cc3ccccc3)nc(CN3CCN(C)CC3)c2c2cc(-c3ccccc3)nn12 |  |  |  | inhibition [5]: 23%; inhibition [6]: 30% |
| Cc1nc2c(=O)n(Cc3ccccc3)nc(C3CCCC3)c2c2cc(-c3ccccc3)nn12 | 14.3% | 12.3% |  |  |
| COC(=O)CCc1nc2c(=O)n(Cc3ccccc3)nc(C)c2c2cc(-c3ccccc3)nn12 |  | 16.9% | 79 nM |  |
| CCc1nn(Cc2ccccc2)c(=O)c2nc(C)n3nc(-c4ccccc4)cc3c12 |  | 21.8% | 220 nM |  |
| CC(=O)CCc1nc2c(=O)n(Cc3ccccc3)nc(C)c2c2cc(-c3ccccc3)nn12 |  | 22.8% | 8.3 nM | Selectivity ratio (Homo sapiens): > 240 |
| Cc1nn(CC(=O)O)c(=O)c2nc(C)n3nc(-c4ccccc4)cc3c12 |  |  |  | inhibition [5]: 7.6%; inhibition [6]: 11.2% |
| Cc1nc2c(=O)n(Cc3ccccc3)nc(C(C)C)c2c2cc(-c3ccccc3)nn12 |  | 59.8% | 100 nM |  |
| Cc1nn(CCC2CCNCC2)c(=O)c2nc(C)n3nc(-c4ccccc4)cc3c12 | 67.7% | 26.6% |  |  |
| Cc1nn(Cc2ccccc2)c(=O)c2ncn3nc(-c4ccccc4)cc3c12 |  |  | 180 nM | IC50 [4]: 860 nM |
| C#CCn1nc(C)c2c(nc(C)n3nc(-c4ccccc4)cc23)c1=O |  |  |  | inhibition [5]: 19.7%; inhibition [6]: 0.3% |
| CCCCn1nc(C)c2c(nc(C)n3nc(-c4ccccc4)cc23)c1=O | 54.6% | 32.5% |  |  |

Further lines, with some results ahead:

| inhibition [1] | inhibition [2] | IC50 [3] | Structure (SMILES) | further results |
| --- | --- | --- | --- | --- |
| 56.8% |  |  | Cc1nnc(NCc2ccc3c(c2)OCO3)c2nc(C)n3nc(-c4ccccc4)cc3c12 |  |
|  | 39.4% | 240 nM | Cc1nn(Cc2ccncc2)c(=O)c2nc(C)n3nc(-c4ccccc4)cc3c12 |  |
|  | 3.8% | 100 nM | COc1cccc(Cn2nc(C)c3c(nc(C)n4nc(-c5ccccc5)cc34)c2=O)c1 | Selectivity ratio (Homo sapiens): > 20 |
|  |  | 370 nM | Cc1nn(Cc2ccccc2)c(=O)c2nc(C)n3nc(-c4ccc(Cl)cc4)cc3c12 | IC50 [4]: 4700 nM |
|  |  | 470 nM | Cc1nn(Cc2ccccc2)c(=O)c2nc(C)n3nc(-c4cccnc4)cc3c12 | IC50 [4]: 280 nM |
|  | 7% | 390 nM | Cc1nn(Cc2ccc3c(c2)OCO3)c(=O)c2nc(C)n3nc(-c4ccccc4)cc3c12 |  |
|  | 25% |  | Cc1nn(Cc2ccccc2)c(=O)c2nc(C)n3nc(-c4ccccc4)cc3c12 |  |
| 44.9% | 6.9% |  | CCCn1nc(C)c2c(nc(C)n3nc(-c4ccccc4)cc23)c1=O |  |
|  |  | 140 nM | Cc1nn(Cc2ccccc2)c(=O)c2nc(C)n3nc(-c4ccsc4)cc3c12 | Selectivity ratio (Homo sapiens): 16; IC50 [4]: 2200 nM |
| 38.8% | 4.5% |  | Cc1nn(Cc2ccccc2)c(=O)c2nc(C)n3nc(-c4ccc(F)cc4)cc3c12 |  |
|  |  | 50 nM | Cc1nn(Cc2ccccc2)c(=O)c2nc(C)n3nc(-c4ccoc4)cc3c12 | IC50 [4]: 330 nM |
| 52.4% |  |  | Cc1nnc(NCc2ccccc2)c2nc(C)n3nc(-c4ccccc4)cc3c12 |  |
| 49.3% |  |  | CCn1nc(C)c2c(nc(C)n3nc(-c4ccccc4)cc23)c1=O | inhibition [6]: 53.4% |
